Reference: ChEMBL document CHEMBL1148425, “New fatty acid oxidation inhibitors with increased potency lacking adverse metabolic and electrophysiological properties” (Bioorg Med Chem Lett, 2004)
Each block holds one molecule with its values, some of them ahead of it.

How the values were obtained:
[1] = Time to reach maximum concentration in rat after 2 mg/kg peroral administration; format: ADME, organism-based; set-up: dose 2 mg/kg, route oral; conditions: in vivo, po
[2] = Oral bioavailability in rat (dose 2 mg/kg); format: ADME, organism-based; conditions: in vivo
[3] = Maximum concentration in rat after 2 mg/kg peroral administration; format: ADME, organism-based; set-up: dose 2 mg/kg, route oral; conditions: in vivo, po
[4] = molecular target: T1, Cytochrome P450 1A2 (Homo sapiens, UniProt P05177); experiment: Inhibition of human cytochrome P450 1A2
T1 sequence (P05177 whole entry): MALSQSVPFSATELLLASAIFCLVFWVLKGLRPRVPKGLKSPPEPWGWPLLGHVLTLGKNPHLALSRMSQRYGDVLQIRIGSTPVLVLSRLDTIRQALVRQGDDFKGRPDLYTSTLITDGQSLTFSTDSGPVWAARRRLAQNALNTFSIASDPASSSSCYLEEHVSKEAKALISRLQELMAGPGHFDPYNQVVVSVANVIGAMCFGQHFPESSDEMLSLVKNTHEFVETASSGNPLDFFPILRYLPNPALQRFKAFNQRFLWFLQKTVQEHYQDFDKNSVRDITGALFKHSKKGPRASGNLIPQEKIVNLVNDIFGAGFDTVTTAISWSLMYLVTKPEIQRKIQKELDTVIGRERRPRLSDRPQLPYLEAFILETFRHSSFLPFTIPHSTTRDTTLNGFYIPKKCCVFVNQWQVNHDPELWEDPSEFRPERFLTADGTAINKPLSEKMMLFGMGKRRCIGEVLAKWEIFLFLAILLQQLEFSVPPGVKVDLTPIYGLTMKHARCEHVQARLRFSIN

[5] = Metabolic stability (% remaining at 30 mins) in human S9.; format: ADME; conditions: human S9 fraction
Procedure, shortened: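 Incubated 30 min with human liver S9 (2 mg/mL protein, NADH added), n=2. Reported as % parent remaining.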

[6] = species: Cavia porcellus; experiment: Electrophysiological effect on isolated guinea pig heart as change in H-V interval at 3 uM; format: functional
[7] = Clearance of compound in rat after 1 mg/kg i.v. administration; format: ADME, organism-based; set-up: dose 1 mg/kg, route intravenous; conditions: plasma, iv, read-out: Clp
[8] = molecular target: T2, Cytochrome P450 3A4 (Homo sapiens, UniProt P08684); experiment: Inhibition of human cytochrome P450 3A4
[9] = Volume of distribution of compound in rat after 1 mg/kg i.v. administration; format: ADME, organism-based; set-up: dose 1 mg/kg, route intravenous; conditions: in vivo, iv, read-out: Vdss
[10] = Total concentration in rat after 1 mg/kg i.v. administration in 24 hours; format: ADME, organism-based; set-up: dose 1 mg/kg, route intravenous; conditions: in vivo, iv
[11] = Total concentration in rat after 2 mg/kg peroral administration in 24 hours; format: ADME, organism-based; set-up: dose 2 mg/kg, route oral; conditions: in vivo, po
[12] = species: Cavia porcellus; experiment: Electrophysiological effect on isolated guinea pig heart as change in coronary perfusion pressure at 3 uM; format: functional
[13] = Half life in rat after 2 mg/kg peroral administration; format: ADME, organism-based; set-up: dose 2 mg/kg, route oral; conditions: in vivo, po
[14] = molecular target: Cytochrome P450 2C9 (Homo sapiens, UniProt P11712); experiment: Inhibition of cytochrome P450 2C9 (human)
[15] = Half life in rat after 1 mg/kg i.v. administration; format: ADME, organism-based; set-up: dose 1 mg/kg, route intravenous; conditions: in vivo, iv
[16] = species: Cavia porcellus; experiment: Electrophysiological effect on isolated guinea pig heart as change in S-H interval at 3 uM; format: functional
[17] = molecular target: T3, Peroxisomal acyl-coenzyme A oxidase 1 (Rattus norvegicus) (UniProt P07872); experiment: Inhibition of rat heart mitochondrial Palmitoyl-CoA oxidation at 30 uM
T3 sequence (whole entry): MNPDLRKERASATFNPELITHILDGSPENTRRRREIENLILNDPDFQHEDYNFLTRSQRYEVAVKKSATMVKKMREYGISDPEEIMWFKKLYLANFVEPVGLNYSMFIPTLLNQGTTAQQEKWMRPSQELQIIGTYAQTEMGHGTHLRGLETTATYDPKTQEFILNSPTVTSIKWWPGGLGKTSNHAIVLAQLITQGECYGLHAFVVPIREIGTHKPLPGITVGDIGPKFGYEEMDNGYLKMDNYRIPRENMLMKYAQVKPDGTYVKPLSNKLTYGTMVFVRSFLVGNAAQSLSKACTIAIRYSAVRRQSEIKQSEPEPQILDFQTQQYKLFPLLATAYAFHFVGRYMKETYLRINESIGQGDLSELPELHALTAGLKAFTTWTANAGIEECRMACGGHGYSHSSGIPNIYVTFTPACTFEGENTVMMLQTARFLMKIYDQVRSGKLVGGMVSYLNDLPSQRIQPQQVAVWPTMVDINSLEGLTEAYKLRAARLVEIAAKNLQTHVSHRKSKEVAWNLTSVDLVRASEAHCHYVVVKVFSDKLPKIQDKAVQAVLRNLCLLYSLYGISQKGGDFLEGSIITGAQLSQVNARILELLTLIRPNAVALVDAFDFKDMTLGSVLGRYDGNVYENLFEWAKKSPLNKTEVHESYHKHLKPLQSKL
Procedure, shortened: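 Rat heart mitochondrial preparations incubated with 1-[¹⁴C]-palmitoylCoA as the long-chain fatty acid oxidation substrate. Oxidation inhibition was reported as % inhibition at the listed test concentration, averaged from two or three measurements.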

[18] = molecular target: T2, Cytochrome P450 3A4; experiment: Inhibition of cytochrome P450 3A4 (human)

Sequence of Cytochrome P450 2C9 (P11712 whole entry): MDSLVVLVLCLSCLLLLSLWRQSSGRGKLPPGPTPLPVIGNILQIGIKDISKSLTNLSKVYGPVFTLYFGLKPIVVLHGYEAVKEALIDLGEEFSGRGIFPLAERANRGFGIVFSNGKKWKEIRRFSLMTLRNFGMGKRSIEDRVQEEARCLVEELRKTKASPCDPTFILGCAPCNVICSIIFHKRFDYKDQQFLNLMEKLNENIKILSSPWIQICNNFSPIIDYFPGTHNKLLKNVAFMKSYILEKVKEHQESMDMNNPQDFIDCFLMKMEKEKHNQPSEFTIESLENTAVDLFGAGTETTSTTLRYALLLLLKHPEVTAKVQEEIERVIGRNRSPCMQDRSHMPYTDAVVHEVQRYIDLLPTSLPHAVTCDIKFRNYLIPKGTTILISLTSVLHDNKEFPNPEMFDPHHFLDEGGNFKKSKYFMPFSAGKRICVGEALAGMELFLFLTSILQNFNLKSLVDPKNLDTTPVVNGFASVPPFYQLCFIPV
T2 sequence (P08684 whole entry): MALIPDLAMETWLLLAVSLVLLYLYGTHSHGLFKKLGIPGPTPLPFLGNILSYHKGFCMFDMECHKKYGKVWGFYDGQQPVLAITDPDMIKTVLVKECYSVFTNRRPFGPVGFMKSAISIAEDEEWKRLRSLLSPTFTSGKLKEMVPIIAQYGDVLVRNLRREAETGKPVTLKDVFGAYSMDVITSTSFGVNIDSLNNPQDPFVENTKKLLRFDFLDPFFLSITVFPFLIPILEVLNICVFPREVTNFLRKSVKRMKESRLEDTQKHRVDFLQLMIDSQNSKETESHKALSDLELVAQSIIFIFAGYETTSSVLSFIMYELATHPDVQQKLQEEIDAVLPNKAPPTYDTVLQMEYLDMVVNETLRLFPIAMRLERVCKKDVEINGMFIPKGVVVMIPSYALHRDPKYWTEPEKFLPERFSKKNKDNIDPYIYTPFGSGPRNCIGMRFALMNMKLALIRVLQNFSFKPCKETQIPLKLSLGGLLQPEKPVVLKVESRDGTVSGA

Compound: Cc1nc2cc(OC[C@H](O)CN3CCN(CC(=O)Nc4c(C)cccc4C)CC3)ccc2s1
Tmax [1]: 0.83 h
bioavailability [2]: 19.5%
Cmax [3]: 26.1 ng/mL
IC50 [4]: > 100 µM
remaining at 0.5 h [5]: 50%
Delta H-V [6]: 4 ms
clearance [7]: 54.5 mL/min/kg
IC50 [8]: 23 µM
Vd [9]: 6.2 L/kg
AUC at 24 h [10]: 313 ng·h/mL
AUC at 24 h [11]: 61.1 ng·h/mL
Delta CPP [12]: -8 mmHg
half-life [13]: 1.2 h
IC50 [14]: > 100 µM
half-life [15]: 1.4 h
Delta S-H [16]: 3 ms

Compound: Cc1nc2cc(OC[C@H](O)CN3CCN(CC(=O)Nc4ccc5c(c4)CCCC5)CC3)ccc2s1
remaining at 0.5 h [5]: 2%

Compound: Cc1nc2cc(OC[C@H](O)CN3CCN(CC(=O)Nc4ccc(Oc5ccc(Cl)cc5)cc4)CC3)ccc2s1
remaining at 0.5 h [5]: 64%

Compound: Cc1nc2cc(OC[C@H](O)CN3CCN(CC(=O)Nc4cccc5ncccc45)CC3)ccc2s1
remaining at 0.5 h [5]: 2%

Compound: Cc1nc2cc(OC[C@H](O)CN3CCN(CC(=O)Nc4ccc(Oc5ccccc5)cc4)CC3)ccc2s1
remaining at 0.5 h [5]: 18%

Compound: Cc1nc2cc(OC[C@H](O)CN3CCN(CC(=O)NCCc4ccccc4)CC3)ccc2s1
remaining at 0.5 h [5]: 27%

Compound: Cc1nc2cc(OC[C@H](O)CN3CCN(CC(=O)Nc4ccccc4Oc4ccccc4)CC3)ccc2s1
inhibition [17]: 34%

Compound: Cc1nc2cc(OC[C@H](O)CN3CCN(CC(=O)Nc4ccccc4)CC3)ccc2s1
remaining at 0.5 h [5]: 47%

Compound: COc1ccc(NC(=O)CN2CCN(C[C@@H](O)COc3ccc4sc(C)nc4c3)CC2)cc1
remaining at 0.5 h [5]: 41%

Compound: Cc1nc2cc(OC[C@H](O)CN3CCN(CC(=O)N[C@H](C)c4ccccc4)CC3)ccc2s1
inhibition [17]: 23%

Compound: Cc1nc2cc(OC[C@H](O)CN3CCN(CC(=O)Nc4ccccc4-c4ccccc4)CC3)ccc2s1
inhibition [17]: 39%

Compound: Cc1cc(NC(=O)CN2CCN(C[C@@H](O)COc3ccc4sc(C)nc4c3)CC2)c2ccccc2n1
inhibition [17]: 40%

Compound: Cc1nc2cc(OC[C@H](O)CN3CCN(CC(=O)N[C@@H]4CCc5ccccc54)CC3)ccc2s1
inhibition [17]: 50%

Compound: Cc1nc2cc(OC[C@H](O)CN3CCN(CC(=O)NCC4CCCCC4)CC3)ccc2s1
remaining at 0.5 h [5]: 29%

Second part, led by results:

inhibition [17]: 24%
Compound: Cc1nc2cc(OC[C@H](O)CN3CCN(CC(=O)N[C@H](C)c4cccc5ccccc45)CC3)ccc2s1

remaining at 0.5 h [5]: 2%
Compound: Cc1nc2cc(OC[C@H](O)CN3CCN(CC(=O)N[C@H]4CCCc5ccccc54)CC3)ccc2s1

IC50 [18]: 37 µM
IC50 [4]: 6 µM
remaining at 0.5 h [5]: 58%
IC50 [14]: 24 µM
Compound: Cc1nc2cc(OC[C@H](O)CN3CCN(CC(=O)Nc4cccc(-c5ccccc5)c4)CC3)ccc2s1
Delta H-V [6]: 0 ms
Delta CPP [12]: -4.3 mmHg
Delta S-H [16]: 3 ms

remaining at 0.5 h [5]: 14%
Compound: Cc1nc2cc(OC[C@H](O)CN3CCN(CC(=O)N[C@@H](C)c4ccc5ccccc5c4)CC3)ccc2s1

remaining at 0.5 h [5]: 12%
Compound: Cc1nc2cc(OC[C@H](O)CN3CCN(CC(=O)Nc4cccc5cccnc45)CC3)ccc2s1

remaining at 0.5 h [5]: 10%
Compound: Cc1nc2cc(OC[C@H](O)CN3CCN(CC(=O)N[C@@H](C)c4cccc5ccccc45)CC3)ccc2s1

remaining at 0.5 h [5]: 15%
Compound: Cc1nc2cc(OC[C@H](O)CN3CCN(CC(=O)Nc4ccc5c(c4)CCC5)CC3)ccc2s1
